Screening results (PubChem)
Hits are enriched below; roughly 1.2% of the tested compounds scored in any of these assays.
procasp3 activ = activates human procaspase-3; P42574; recombinant procaspase-3 D3A, Ac-DEVD-pNA absorbance 405 nm; activation, % at 8.5 µM; 0.11% of 330,000 active; AID 463141;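 active means activation above the mean of all tested compounds plus 3 SD, cut at about 21% in these data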;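 further: 0% = DMSO alone and 100% = DMSO wells spiked with extra 5 µM PC-3 D3A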
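Test system: Procaspase-3 D3A mutant, all three cleavage aspartates alanine | Dosing: Single dose, 8.5 µM nominal compound, 0.8% DMSO | Schedule: 1 h preincubation, 2 h reaction | Technique: 405 nm absorbance of p-nitroaniline, reads at 0 and 120 min | Repeats: One well per compound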
ARFGAP1 inh = inhibits rat ARF GTPase activating protein 1. 0.26% of 360,000 active. Q62848. Arfgap1-stimulated ARF1 GTP hydrolysis, GDP FP detection. AID 651572. inhibition, % at 16.5 µM;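 active means inhibition above a per-plate limit, mean inhibition of low control wells plus 3 SD, cut at about 25% in these data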;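 further: 0% = DMSO wells with enzyme and 100% = wells lacking Arfgap1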
Target sequence (Q62848 1-136 limits assumed): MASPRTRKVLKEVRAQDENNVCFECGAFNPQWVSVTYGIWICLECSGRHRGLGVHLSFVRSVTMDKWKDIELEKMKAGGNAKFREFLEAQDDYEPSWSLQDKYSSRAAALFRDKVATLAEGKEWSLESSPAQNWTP
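material = rat Arfgap1 catalytic domain, aa 1-136 | also added = human ARF1(Δ1-17)-GTP substrate | compound dosing = one concentration, 16.5 µM, DMSO 1.26% | times = GTP hydrolysis reaction 2 h at 25 °C | measured by = FP, GDP Alexa 633 tracer displaced from anti-GDP antibody, 620/688 nm | evaluation = percent inhibition of Arfgap1-stimulated GTP hydrolysis | replication = single well per compound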
CR mimetic SO = yeast age-related superoxide inhibition as caloric restriction mimetic; S. cerevisiae aged cells, superoxide DHE fluorescence; stronger effect = lower value; superoxide response (% of plate mean), % at 10 µM; 0.18% of 330,000 active; AID 2690;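 active means superoxide response under a set limit, about three screen SD below normal, cut at about 65% in these data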;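 further: yeast aged for seven days with compound at 30 °C before DHE staining; 100% = average MFI of all compound-treated wells on the plate with controls excluded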
procasp7 counter = counter-screen: procaspase-7 (human) activation; P55210; recombinant procaspase-7, Ac-DEVD-pNA absorbance 405 nm; D23A/D198A/D206A triple mutant, cannot self-cleave; scale: DMSO 0, 5 µM enzyme 100; activation, % at 8.5 µM; 0.093% of 330,000 active; AID 463210;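 active means percent activation above the screen-wide mean plus 3 SD, cut at about 25% in these data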
Target sequence (P55210 whole entry D23A/D198A/D206A): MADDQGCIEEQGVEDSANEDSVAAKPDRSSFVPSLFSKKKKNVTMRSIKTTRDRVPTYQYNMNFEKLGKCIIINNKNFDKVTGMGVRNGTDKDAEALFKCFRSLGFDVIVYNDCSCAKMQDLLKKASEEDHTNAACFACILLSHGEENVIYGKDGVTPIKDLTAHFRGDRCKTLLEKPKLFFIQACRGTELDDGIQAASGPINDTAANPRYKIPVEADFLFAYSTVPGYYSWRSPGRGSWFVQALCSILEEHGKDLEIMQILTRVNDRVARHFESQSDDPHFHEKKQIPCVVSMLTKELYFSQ
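Assay system: Uncleavable procaspase-7 mutant enzyme | Input: 2 µM procaspase-7 mutant as dispensed | Timing: 1 h compound preincubation, 2 h substrate cleavage, 25 °C | Repeats: One well per compound | Control set: DMSO wells as 0%, DMSO with 5 µM added PC-7 as 100% | Technique: Epi-absorbance of released pNA at 405 nm, two timepoints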
ASAP1 GAP inh = ASAP1 ArfGAP inhibition. ASAP1-stimulated ARF1 GTP hydrolysis, GDP FP detection. inhibition, % at 16.5 µM. 0.19% of 360,000 active. Q9ULH1; in the data active means inhibition above about 25%;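 further: 0% = vehicle with enzyme and substrate and 100% = no enzyme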
LANA-H2A inh = blocks KSHV LANA binding to histone H2A/H2B; cell-free LANA-H2A/H2B peptide, fluorescence polarization; Q9QR71; 0.6% of 320,000 active; inhibition, % (concentration not given with the values); AID 2629; in the data active means inhibition mostly above about 10%, no sharp cut-off; inactive means mostly below about 6.7%
ASAP1 inh confirm = ASAP1 inhibition confirmed | ASAP1-stimulated Arf1 GTPase, GDP fluorescence polarization | AID 624431 | 37% of 620 active | shares compounds with ASAP1 GAP inh | inhibition, % at 16.5 µM;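 active means mean inhibition over triplicates exceeds the hit threshold derived for the earlier primary screening run, cut at about 25% in these data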
Active calls of the source: *; . = not tested or not shown.

SMILES	procasp3 activ	ARFGAP1 inh	CR mimetic SO	procasp7 counter	ASAP1 GAP inh	LANA-H2A inh	ASAP1 inh confirm
COc1ccc(N2C(=O)[C@@H]3[C@H](C2=O)[C@H]2c4ccccc4C=CN2[C@@H]3C(C)=O)cc1	-5	22	99	-7	49*	1	18
COc1ccc2cc(C(=O)NCc3ccccc3)c(=O)oc2c1	3	-6	98	0	9	-7	.
COc1ccc(Br)cc1C(=O)Nc1cccc(-c2nnc(-c3ccco3)o2)c1	4	3	128	3	72*	-2	37*
Cc1cc(Br)cn2c(Cc3cccc(F)c3)c(-c3ccco3)nc12	.	-2	.	.	1	.	.
Cc1ccccc1Br	.	6	.	.	9	.	.
COC(=O)CCCC1=CC2=CC(=O)C(C)(OC(=O)c3cccs3)C(=O)C2=CN1Cc1ccco1 (stereo not drawn)	-4	-6	111	-9	25*	3	4
CCOC(=O)CSc1nc(C)cc(Oc2ccc(=O)n(C)n2)n1	12	4	99	-15	6	1	.
COc1ccccc1[C@H]1C(c2ccc(F)cc2)=NN(c2ccccc2)[C@@H]1CO	10	8	95	13	-7	.	.
COC(=O)[C@]12C[C@H](CC(=O)NCCCN3CCCC3=O)C(=O)N(Cc3ccc4c(c3)OCO4)C1=C[C@H](C(C)(C)C)O[C@@H]2C	.	2	.	.	7	.	.
Clc1ccc(OCc2nn3c(-c4ccco4)nnc3s2)c(Cl)c1	2	5	114	0	26*	-2	37*
CCCC#C/C(CCC)=C1\c2ccccc2C(=O)N1c1ccccc1	.	-1	.	.	-4	.	.
O=C(Nc1ccc(F)cc1)C(Sc1nc2ccccc2[nH]1)c1ccccc1 (stereo not drawn)	-1	0	100	-17	5	-3	.
O=C1C(Cl)=C(NCCc2ccccc2)C(=O)c2ccccc21	.	18	.	.	30*	.	6
COCc1[nH]nc2c1C(c1ccc3c(c1)OCO3)N(c1ccc(OC)cc1)C2=O (stereo not drawn)	.	2	.	.	0	.	.
COCCNC(=S)N=Nc1c(O)[nH]c2ccc([N+](=O)[O-])cc12	2	2	95	-1	30*	-2	41*
O=C(NNS(=O)(=O)c1ccc(Cl)cc1)c1cc(-c2ccccc2)nc2ccccc12	-7	5	95	-1	28*	0	15
Cc1ccccc1NC1=C/C(=N\S(=O)(=O)c2cccs2)c2ccccc2C1=O	-10	18	104	6	25*	1	6
COc1cccc(/C=C/c2nc(C#N)c(NCC(C)C)o2)c1	9	1	103	2	29*	2	15
O=C(CCNc1n[nH]c(=O)[nH]c1=O)N/N=C\c1cccc(OCc2ccccc2)c1	3	9	98	-8	12	1	.
COc1ccc2oc(C(=O)OCC(=O)N3CCC(C)CC3)c(C)c2c1	7	15	110	6	27*	-25	15
Cc1ccncc1C(N)=O	3	0	105	6	4	4	.
CCOC(=O)CN1CCc2c(C)nc3c(-c4ccc(OC)c(OC)c4)cnn3c21	-3	10	97	11	1	1	.
COc1cccc(/C=N/NC(=O)c2cc3cc([N+](=O)[O-])ccc3s2)c1O	6	0	89	12	42*	-1	143*
Oc1ccc(-c2csc(Nc3ccccn3)n2)c(O)c1	-10	17	107	-8	14	-9	.
COc1ccc(Cl)c(-c2cc(C(=O)Nc3ccc(C)c(NS(C)(=O)=O)c3)[nH]n2)c1	.	11	.	.	26*	.	10
SMILES	procasp3 activ	ARFGAP1 inh	CR mimetic SO	procasp7 counter	ASAP1 GAP inh	LANA-H2A inh	ASAP1 inh confirm
Cc1nc2ccccc2nc1N1CCCC1	1	6	104	5	31*	10	3
O=[N+]([O-])c1ccccc1OCCOc1ccccc1[N+](=O)[O-]	-10	35*	104	-1	81*	7	102*
COc1cccc(N2CCN(C(=O)c3ccc(CS(=O)Cc4ccc(Cl)cc4)o3)CC2)c1 (stereo not drawn)	10	4	105	7	-5	-9	.
Cc1cc(N2CCNC[C@@H]2C)ccc1N1CCS(=O)(=O)CC1	.	-15	.	.	-15	.	.
Cc1cc(C(F)(F)F)c(C#N)c(SCC(=O)Nc2nc3ccccc3s2)n1	-3	-1	99	-8	8	-10	.
Cc1ccc(C(=O)N2CCCC2)cc1Br	-3	6	116	4	26*	-1	0
OC[C@@H]1[C@@H](c2ccc(Cl)cc2)C(c2cccc(Cl)c2)=NN1c1ccccc1	18	13	118	0	7	.	.
CCc1nnc(NC(=O)C2CCC(CNc3c(N4CCCCC4)c(=O)c3=O)CC2)s1 (stereo not drawn)	7	5	116	-1	28*	1	0
CC(C)C(NC(=O)c1c(F)cccc1F)C(=O)NCCc1ccc(S(N)(=O)=O)cc1 (stereo not drawn)	9	2	89	-1	-15	-2	.
Cc1ccc(-c2cc(C(=O)N/N=C/c3c(C)nn(-c4ccccc4)c3C)n[nH]2)s1	.	17	.	.	26*	.	34*
COc1cnc(-c2cccc(C(F)(F)F)c2)c(NC(=O)c2cc3ccccc3s2)n1	.	5	.	.	1	.	.
CC(C)n1c(-c2ccc(C(C)(C)C)cc2)n[nH]c1=S	-15	13	82	-21	26*	1	6
O=C(Nc1ccc(F)cc1)c1ccc(S(=O)(=O)N2CCOCC2)o1	17	-8	90	14	8	6	.
C=CCn1c(C)cc(-c2csc(NC)n2)c1C	.	0	.	.	26*	.	5
CSCCNC(=O)C1(C)CCN1C(=O)CCc1ccccc1 (stereo not drawn)	.	-5	.	.	29*	.	0
